Converted amounts (≈) assume the structure as drawn.
system: Mycobacterium tuberculosis; test: Antitubercular activity against Mycobacterium tuberculosis H37Rv after 5 days by microplate alamar blue assay; type: functional; settings: 120 h
How it was run: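 M. tuberculosis H37Rv (ATCC 27294, rifampin- and isoniazid-susceptible) tested by MABA. Compounds serially diluted directly in Middlebrook 7H9 broth in 96-well plates, which were sealed and incubated at 37 °C for 5 days. A fresh 1:1 Alamar Blue/10% Tween 80 mix was then added and plates were incubated 24 h more. MIC was the lowest concentration preventing the blue-to-pink colour change.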

Which MIC does the source give for `CC[C@H](CO)Nc1ccnc2cc(Cl)ccc12` here?
Its MIC is over 100 µg/mL.

How did the MIC turn out when `Clc1ccc2c(NCCNCc3ccccc3)ccnc2c1` was run?
The MIC was 50 µg/mL (≈ 160 µM).

`OCCNCCNc1ccnc2cc(Cl)ccc12` was tested. Which MIC did it give?
Its MIC is over 100 µg/mL.

With `[N-]=[N+]=NCCNc1ccnc2cc(Cl)ccc12` as the molecule, how does the MIC read?
The MIC was 50 µg/mL (≈ 202 µM).

For `CNCCNc1ccnc2cc(Cl)ccc12`, which MIC is on record?
Its MIC is over 100 µg/mL.

`OCCCNc1ccnc2cc(Cl)ccc12` was tested. Which MIC did it give?
Its MIC is over 100 µg/mL.

For `CNc1ccnc2cc(Cl)ccc12`, which MIC is on record?
Its MIC is 100 µg/mL (≈ 519 µM).

With `CCCNc1ccnc2cc(Cl)ccc12` as the molecule, how does the MIC read?
Its MIC is 50 µg/mL (≈ 227 µM).

`C=C[C@H]1CN2CC[C@H]1C[C@H]2[C@H](O)c1ccnc2ccc(OC)cc12` [QUININE] was tested. Which MIC did it give?
Its MIC is 100 µg/mL (≈ 308 µM).

Which MIC does the source give for `ClCCCNc1ccnc2cc(Cl)ccc12` here?
The MIC was 50 µg/mL (≈ 196 µM).

For `CCCCNc1ccnc2ccccc12`, which MIC is on record?
The MIC was 50 µg/mL (≈ 250 µM).

With `CCCCNc1ccnc2cc(Cl)ccc12` as the molecule, how does the MIC read?
Its MIC is 12.5 µg/mL (≈ 53.3 µM).

For `CCCNCCNc1ccnc2cc(Cl)ccc12`, which MIC is on record?
Its MIC is 100 µg/mL (≈ 379 µM).

Which MIC does the source give for `NCCCCCCCCNc1ccnc2cc(Cl)ccc12` here?
The MIC was 6.25 µg/mL (≈ 20.4 µM).

Which MIC does the source give for `Nc1ccnc2cc(Cl)ccc12` here?
Its MIC is over 100 µg/mL.

For `CC(C)NCCNc1ccnc2cc(Cl)ccc12`, which MIC is on record?
Its MIC is over 100 µg/mL.

`OC(c1cc(C(F)(F)F)nc2c(C(F)(F)F)cccc12)C1CCCCN1` (configuration not stated) [MEFLOQUINE] was tested. Which MIC did it give?
Its MIC is 25 µg/mL (≈ 66.1 µM).

With `OCCNc1ccnc2cc(Cl)ccc12` as the molecule, how does the MIC read?
The MIC was over 100 µg/mL.

For `Clc1ccc2c(NCCNC3CCCCC3)ccnc2c1`, which MIC is on record?
The MIC was 100 µg/mL (≈ 329 µM).

With `NCCCCNc1ccnc2cc(Cl)ccc12` as the molecule, how does the MIC read?
The MIC was over 100 µg/mL.

With `CCC(CO)Nc1ccnc2cc(Cl)ccc12` (racemic) as the molecule, how does the MIC read?
Its MIC is over 100 µg/mL.

With `CC(C)Nc1ccnc2cc(Cl)ccc12` as the molecule, how does the MIC read?
Its MIC is 50 µg/mL (≈ 227 µM).

With `COc1cc(NC(C)CCCN)c2ncccc2c1` (configuration not stated) [PRIMAQUINE] as the molecule, how does the MIC read?
Its MIC is 50 µg/mL (≈ 193 µM).

`CCC(CCl)Nc1ccnc2cc(Cl)ccc12` (configuration not stated) was tested. Which MIC did it give?
The MIC was 50 µg/mL (≈ 186 µM).

For `Nc1ccnc2ccccc12` [QUINOLIN-4-AMINE], which MIC is on record?
Its MIC is over 100 µg/mL.

Which MIC does the source give for `N#CCCNc1ccnc2cc(Cl)ccc12` here?
The MIC was over 100 µg/mL.

`NCCCCCCCCCCNc1ccnc2cc(Cl)ccc12` was tested. Which MIC did it give?
The MIC was 3.12 µg/mL (≈ 9.34 µM).

Which MIC does the source give for `ClCCNc1ccnc2ccccc12` here?
The MIC was over 100 µg/mL.

`ClCCNc1ccnc2cc(Cl)ccc12` was tested. Which MIC did it give?
The MIC was 12.5 µg/mL (≈ 51.8 µM).

How did the MIC turn out when `CC[C@@H](CO)Nc1ccnc2cc(Cl)ccc12` was run?
The MIC was over 100 µg/mL.

For `CCN(CC)Cc1cc(Nc2ccnc3cc(Cl)ccc23)ccc1O.Cl`, which MIC is on record?
The MIC was 100 µg/mL.

With `NCCCCCCNc1ccnc2cc(Cl)ccc12` as the molecule, how does the MIC read?
Its MIC is 25 µg/mL (≈ 90 µM).

`OCCNc1ccnc2ccccc12` was tested. Which MIC did it give?
Its MIC is over 100 µg/mL.

For `NCCNc1ccnc2cc(Cl)ccc12`, which MIC is on record?
The MIC was over 100 µg/mL.

With `CCCCNCCNc1ccnc2cc(Cl)ccc12` as the molecule, how does the MIC read?
The MIC was over 100 µg/mL.

`[N-]=[N+]=Nc1ccnc2cc(Cl)ccc12` was tested. Which MIC did it give?
Its MIC is over 100 µg/mL.

Which MIC does the source give for `NCCCNc1ccnc2cc(Cl)ccc12` here?
The MIC was over 100 µg/mL.

Source: ChEMBL document CHEMBL1152738, “Synthesis and in vitro antitubercular activity of a series of quinoline derivatives” (2009)
